Source: ChEMBL document CHEMBL1121660, “Haloacetamido analogues of 2-amino-2-deoxy-D-mannose. Syntheses and effects on tumor-bearing mice” (J Med Chem, 1981)

Tests used:
[1] = tested on: Mus musculus; assay: In vivo chemotherapy of Ehrlich tumor in B6D2F1 mice at a dose of 0.42 (mmol/kg)/day expressed as number days after tumor challenge; assay type: functional
[2] = tested on: Mus musculus; assay: In vivo chemotherapy of Ehrlich tumor in B6D2F1 mice at a dose of 0.42 (mmol/kg)/day was expressed as number of survivors on 60-day/number of treated;0/8; assay type: functional
[3] = tested on: L1210; assay: Percent of control (thymidine incorporation in vitro) at 2.5 mM in L1210 leukemia cells in vitro of B6D2F1 mice; assay type: functional, Mus musculus
[4] = tested on: Mus musculus; assay: In vivo chemotherapy of Ehrlich tumor in B6D2F1 mice at a dose of 2.5 (mmol/kg)/day was expressed as number of survivors on 60-day/number of treated; 5/8; assay type: functional
[5] = tested on: Mus musculus; assay: In vivo chemotherapy of Ehrlich tumor in B6D2F1 mice at a dose of 2.5 (mmol/kg)/day was expressed as number of survivors on 60-day/number of treated; 3/8; assay type: functional
[6] = tested on: Mus musculus; assay: In vivo chemotherapy of Ehrlich tumor in B6D2F1 mice at a dose of 3.2 (mmol/kg)/day was expressed as number of survivors on 60-day/number of treated;2/4; assay type: functional
[7] = tested on: Mus musculus; assay: In vivo chemotherapy of Ehrlich tumor in B6D2F1 mice at a dose of 3.2 (mmol/kg)/day expressed as number days after tumor challenge; assay type: functional
[8] = Compound was tested for lethal dose administered in single dose intraperitoneally that killed 50% of the animals; assay type: ADME, organism-based; conditions: mouse, in vivo, ip
[9] = tested on: L1210; assay: Compound was tested for concentration that inhibited thymidine incorporation in vitro by 50%; assay type: functional, cell-based, Mus musculus
How it was run: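 Ascites L1210 cells from DBA/2 passage hosts (harvested 5 days after ip implant of 10⁶ cells), washed in 0.85% NaCl and suspended at 2 × 10⁷/mL in RPMI-1640. Exposed 1 h at 37 °C in RPMI-1640 with 10% FBS; tetra-O-acetates added from ethanol solution, free sugars dissolved directly in medium. Cells washed and plated, then pulsed with [³H]thymidine (1.0 μCi/well) for 15 h. TCA-washed cells counted by scintillation. Ethanol-matched controls. IC50 reported as mean ± SE (≥3 determinations) or range (2).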

[10] = tested on: Mus musculus; assay: In vivo chemotherapy of Ehrlich tumor in B6D2F1 mice at a dose of 3.7 (mmol/kg)/day was expressed as number of survivors on 60-day/number of treated; 1/5; assay type: functional
[11] = tested on: Mus musculus; assay: In vivo chemotherapy of Ehrlich tumor in B6D2F1 mice at a dose of 3.7 (mmol/kg)/day expressed as number days after tumor challenge; assay type: functional
[12] = tested on: Mus musculus; assay: In vivo chemotherapy of Ehrlich tumor in B6D2F1 mice at a dose of 0.12 (mmol/kg)/day expressed as number days after tumor challenge; assay type: functional
[13] = tested on: Mus musculus; assay: In vivo chemotherapy of Ehrlich tumor in B6D2F1 mice at a dose of 0.42 (mmol/kg)/day was expressed as number of survivors on 60-day/number of treated; 0/5; assay type: functional
[14] = tested on: Mus musculus; assay: In vivo chemotherapy of Ehrlich tumor in B6D2F1 mice at a dose of 0.71 (mmol/kg)/day was expressed as number of survivors on 60-day/number of treated; 1/8; assay type: functional
[15] = tested on: Mus musculus; assay: In vivo chemotherapy of Ehrlich tumor in B6D2F1 mice at a dose of 0.71 (mmol/kg)/day was expressed as number of survivors on 60-day/number of treated; 8/8; assay type: functional
[16] = tested on: Mus musculus; assay: In vivo chemotherapy of Ehrlich tumor in B6D2F1 mice at a dose of 0.35 (mmol/kg)/day expressed as number days after tumor challenge; assay type: functional
[17] = tested on: Mus musculus; assay: In vivo chemotherapy of Ehrlich tumor in B6D2F1 mice at a dose of 0.71 (mmol/kg)/day was expressed as number of survivors on 60-day/number of treated; 4/8; assay type: functional
[18] = tested on: Mus musculus; assay: In vivo chemotherapy of Ehrlich tumor in B6D2F1 mice at a dose of […] (mmol/kg)/day expressed as number days after tumor challenge; assay type: functional
[19] = tested on: Mus musculus; assay: In vivo chemotherapy of Ehrlich tumor in B6D2F1 mice at a dose of 0.19 (mmol/kg)/day was expressed as number of survivors on 60-day/number of treated; 1/8; assay type: functional
[20] = tested on: Mus musculus; assay: In vivo chemotherapy of Ehrlich tumor in B6D2F1 mice at a dose of 0.22 (mmol/kg)/day expressed as number days after tumor challenge; assay type: functional
[21] = tested on: Mus musculus; assay: In vivo chemotherapy of Ehrlich tumor in B6D2F1 mice at a dose of 0.13 (mmol/kg)/day was expressed as number of survivors on 60-day/number of treated; 3/8; assay type: functional
[22] = tested on: Mus musculus; assay: In vivo chemotherapy of Ehrlich tumor in B6D2F1 mice at a dose of 0.22 (mmol/kg)/day was expressed as number of survivors on 60-day/number of treated; 4/4
[23] = tested on: Mus musculus; assay: In vivo chemotherapy of Ehrlich tumor in B6D2F1 mice at a dose of 0.13 (mmol/kg)/day expressed as number days after tumor challenge; assay type: functional
[24] = tested on: Mus musculus; assay: In vivo chemotherapy of Ehrlich tumor in B6D2F1 mice at a dose of 0.19 (mmol/kg)/day expressed as 60-day survivors (number of survivors/number of treated); 1/8; assay type: functional

For `O=C(CF)NC1C(O)OC(CO)C(O)C1O` (stereo in doubt; form 1), the Days [1] was 2, the Survivors [2] was 0 and the “Thymidine incorporation (% of control)” value [3] was 93%.
`O=C(CBr)NC1C(O)OC(CO)C(O)C1O` (stereo in doubt; form 1) gave a Survivors [4] of 5, a Survivors [5] of 3 and a Survivors [6] of 2. The Days [7] was 4, the LD50 [8] was greater than 3200 µmol/kg and the “Thymidine incorporation (% of control)” value [3] was 79%.
`CC(=O)OCC1OC(OC(C)=O)C(NC(=O)CCl)C(OC(C)=O)C1OC(C)=O` (stereo in doubt; form 1) gave an IC50 ([9]; l1210) of 220 µM.
For `O=C(CCl)NC1C(O)OC(CO)C(O)C1O` (stereo in doubt; form 1), the “Thymidine incorporation (% of control)” value [3] was 51%.
For `CC(=O)OCC1OC(OC(C)=O)C(NC(=O)CBr)C(OC(C)=O)C1OC(C)=O` (stereo in doubt; form 1), the LD50 [8] was 240 µmol/kg.
`CC(=O)OCC1OC(OC(C)=O)C(NC(=O)CF)C(OC(C)=O)C1OC(C)=O` (stereo in doubt; form 2) gave an IC50 ([9]; Mus musculus, L1210) greater than 1000 µM.
For `O=C(CBr)NC1C(O)OC(CO)C(O)C1O` (stereo in doubt; form 2), the “Thymidine incorporation (% of control)” value [3] was 68%.
Work on `CC(=O)OCC1OC(OC(C)=O)C(NC(=O)CCl)C(OC(C)=O)C1OC(C)=O` (stereo in doubt; form 2) yielded an IC50 ([9]; l1210) of 425 µM.
`O=C(CCl)NC1C(O)OC(CO)C(O)C1O` (stereo in doubt; form 2) gave a Survivors [10] of 1 and a Days [11] of 4.
Work on `CC(=O)OCC1OC(OC(C)=O)C(NC(=O)CBr)C(OC(C)=O)C1OC(C)=O` (stereo in doubt; form 2) yielded an IC50 ([9]; l1210) of 6.5 µM.
Work on `CC(=O)OCC1OC(OC(C)=O)C(NC(=O)CF)C(OC(C)=O)C1OC(C)=O` (stereo in doubt; form 3) yielded a Days [12] of 1 and a Survivors [13] of 0.
With `O=C(CBr)NC1C(O)OC(CO)C(O)C1O` (stereo in doubt; form 3) the “Thymidine incorporation (% of control)” value [3] was 95%.
`CC(=O)OCC1OC(OC(C)=O)C(NC(=O)CCl)C(OC(C)=O)C1OC(C)=O` (stereo in doubt; form 3) showed an IC50 ([9]; l1210) of 143 µM, a Survivors [14] of 1 and an LD50 [8] of 1600 µmol/kg. The Survivors [15] was 8, the Days [16] was 3 and the Survivors [17] was 4.
For `O=C(CCl)NC1C(O)OC(CO)C(O)C1O` (stereo in doubt; form 3), the “Thymidine incorporation (% of control)” value [3] was 97%.
`CC(=O)OCC1OC(OC(C)=O)C(NC(=O)CBr)C(OC(C)=O)C1OC(C)=O` (stereo in doubt; form 3) gave a Days [18] of 3, an IC50 ([9]; Mus musculus, L1210) of 9.4 µM and a Survivors [19] of 1. The Days [20] was 1, the Survivors [21] was 3 and the Survivors [22] was 4. It also gave a Days [23] of 1 and a Survivors [24] of 1.
